Screening data from PubChem BioAssay.
Hits are enriched below; roughly 2.4% of the tested compounds scored in any of these assays.
Neddylation inh: inhibitors of cullin neddylation, primary screen, biochemical, TR-FRET, uHTS, NAE and Ubc12. inhibition, % at 25 µM. actives 0.58% (n = 360,000); in the data active = inhibition above about 36%
Target sequence (P61081 whole entry, looked up): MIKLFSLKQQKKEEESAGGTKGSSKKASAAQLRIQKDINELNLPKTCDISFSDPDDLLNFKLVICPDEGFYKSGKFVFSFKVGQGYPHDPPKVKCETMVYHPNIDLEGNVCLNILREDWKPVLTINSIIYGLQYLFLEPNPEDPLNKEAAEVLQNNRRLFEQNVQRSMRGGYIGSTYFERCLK
Target sequence (Q13564 whole entry, looked up): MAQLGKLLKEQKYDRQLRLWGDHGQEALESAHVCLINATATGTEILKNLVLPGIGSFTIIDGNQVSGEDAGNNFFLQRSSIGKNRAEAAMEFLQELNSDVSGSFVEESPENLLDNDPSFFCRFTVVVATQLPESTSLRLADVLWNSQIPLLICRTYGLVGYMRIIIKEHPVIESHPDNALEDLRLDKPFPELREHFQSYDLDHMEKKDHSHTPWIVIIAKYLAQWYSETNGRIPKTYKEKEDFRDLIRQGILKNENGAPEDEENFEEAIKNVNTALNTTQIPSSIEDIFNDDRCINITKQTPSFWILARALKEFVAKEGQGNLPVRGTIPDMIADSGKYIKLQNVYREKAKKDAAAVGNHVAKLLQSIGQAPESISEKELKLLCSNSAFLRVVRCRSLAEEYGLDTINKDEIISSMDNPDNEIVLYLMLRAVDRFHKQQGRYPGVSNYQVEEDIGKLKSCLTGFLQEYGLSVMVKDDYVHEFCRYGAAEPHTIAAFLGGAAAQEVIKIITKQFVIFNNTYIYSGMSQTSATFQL
Rin1 Abl inh: inhibitors of Rin1-Abl protein binding, primary screen, biochemical, TR-FRET. inhibition, % at 7.35 µM. Tyrosine-protein kinase ABL1 (Homo sapiens) + Ras and Rab interactor 1 (Homo sapiens), …. actives 0.4% (n = 360,000); in the data active = inhibition above about 5%, passing the limit was not always enough
Rpn11 inh: Rpn11 (PSMD14) deubiquitinase inhibitors, primary screen, biochemical, fluorescence polarization, uHTS; 26S proteasome non-ATPase regulatory subunit 14 (Homo sapiens), O00487; human 26S proteasome, Ub4-pepOG fluorescence polarization; 20S core pre-blocked with epoxomicin; inhibition, % at 20 µM; actives 0.59% (n = 360,000); AID 588493, 2011;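 active = inhibition at 20 µM, scaled to each plate's controls, above about 33%, limit read from the data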
HNF4A DNA FP: change in binding of human HNF4A to DNA, primary screen, biochemical, fluorescence polarization, FITC-DNA; 1 h; actives 0.3% (n = 360,000); activity change, % at 10 µM; in the data active = activity change above about 30%, passing the limit was not always enough
CSN deneddyl inh: inhibitors of CSN-mediated cullin deneddylation, primary screen, biochemical, fluorescence polarization, uHTS. Purified CSN, SCF-Nedd8-OG deneddylation. AID 651999, 2013. actives 0.38% (n = 360,000). COP9 signalosome complex subunit 5 (Homo sapiens), Q92905. inhibition, % at 12.5 µM;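 active = pattern-corrected inhibition above about 35%, with an unprinted fluorescence ratio check between 0.5 and 1.5, limit read from the data, passing the limit was not always enough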;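 also: 0% = enzyme with substrate and 100% = substrate without enzyme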
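assay system = purified human Csn5 enzyme expressed in HEK293T cells | amount = 0.24 nM enzyme | buffer or medium = Tris/NaCl/DTT buffer, pH 7.5 | reagent = 10 nM SCFSkp2-Nedd8OG | compound = one concentration, 12.5 µM, 0.25% DMSO | times = 90 min reaction at room temperature | signal = FP | read-out basis = % inhibition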
TPT1 inh: Candida albicans TPT1 enzyme inhibitors, primary screen, biochemical, fluorescence polarization; recombinant caTPT1, FP RNA substrate dephosphorylation; inhibition, % at 5 µM; actives 0.81% (n = 300,000);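 active = inhibition above the mean of all tested compounds plus 3 SD, set per screening campaign, cut at about 24% in these data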;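 also: plate controls were DMSO alone for no effect and ferristatin control at 100 nM for full effect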
Rin1-Abl confirm: Rin1-Abl binding inhibitor retest, confirmation, biochemical, TR-FRET | AID 602124, 2011 | inhibition, % at 7.35 µM | shares compounds with Rin1 Abl inh | actives 49% (n = 1,300) | purified proteins
GFP quencher: GFP fluorescence inhibitors and quenchers, artefact control for Rin1-Abl interaction inhibitor project, biochemical; shares compounds with Rin1 Abl inh; actives 8.5% (n = 1,300); inhibitors/quenchers counterscreen; inhibition, % at 6.75 µM;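 also: ABL1-eGFP fusion protein alone without its partner RIN1-SBP; 0% = protein with vehicle and 100% = wells lacking protein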
GFP quench DR: GFP fluorescence inhibitors and quenchers, dose response, artefact control for Rin1-Abl interaction inhibitor project, biochemical. shares compounds with Rin1 Abl inh. GFP fluorescence interference/quenching counterscreen. IC50, µM. 230 tested, under 10 active. AID 602182, 2012; call rule not given here;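 also: ABL1-eGFP fusion protein alone without its RIN1 binding partner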
* = called active by the depositor; . = no result given. Rule as the data show it, unless noted: active = inhibition above about 6.5%; inactive = the rest.

SMILES	Neddylation inh	Rin1 Abl inh	Rpn11 inh	HNF4A DNA FP	CSN deneddyl inh	TPT1 inh	Rin1-Abl confirm	GFP quencher	others
O=C(Cc1cccs1)N(CC1CCCO1)C1(C(=O)NC2CCCC2)CCCCC1 (stereo not drawn)	4	-3	-8	-2	-3	-1	.	.
COc1cc(/C=C2\C(=O)N(c3ccc(S(N)(=O)=O)cc3)N=C2C)ccc1OC(=O)c1ccco1	-1	10*	-2	-6	-5	1	-1	0
CCCN(CCC)S(=O)(=O)c1ccc(C(=O)NCc2ccc3c(c2)OCO3)cc1	4	6.3*	0	-4	0	-1	-1	2
C[C@@H]1CN([C@@H](C)CO)C(=O)c2cc(NC(=O)c3ccccc3)ccc2O[C@@H](C)CCCCO[C@@H]1CN(C)Cc1ccc(C(F)(F)F)cc1	2	0	11	1	-4	.	.	.
COc1ccc(CCNC(=O)c2ccc(NC3=NC4CS(=O)(=O)CC4S3)cc2)cc1OC (stereo not drawn)	-3	18*	-11	1	2	-2	22*	-1	GFP quench DR=>68
COc1cc(OC)c2c(c1O)OC(c1ccccc1)CC2=O (stereo not drawn)	-1	16*	-13	-1	3	3	9.2*	2
COc1ccccc1CNc1nc(NCc2ccc(NC(C)=O)cc2)c2sccc2n1	-1	10*	-2	3	-1	.	7.8*	2
COC(=O)C1CC(c2ccc(Cl)cc2)=NO1 (stereo not drawn)	-9	-1	-2	0	-2	-1	.	.
Cc1cc(Nc2ccccc2)c2c([N+](=O)[O-])cc(C)c(C)c2n1	14	1	-1	1	3	-1	.	.
COc1ccc(-c2cc3ccc(OCC(C)=O)cc3oc2=O)cc1OC	-53	1	-7	5	0	-3	.	.
CCCCN(C)C(=O)c1ccc2c(c1)S(=O)(=O)c1ccccc1C2=O	-47	10*	8	5	-5	-1	-3	2
Cc1ccc(C2CC(c3ccc(NS(C)(=O)=O)cc3)=NN2C(=O)c2ccco2)cc1 (stereo not drawn)	.	-2	-2	1	-3	-1	.	.
CC(C)(C)c1ccc(-c2n[nH]c(=S)n2CCCN2CCOCC2)cc1	13	8.7*	1	1	6	2	7.6*	0
CCN(C(=O)COC(=O)CCC(=O)c1ccccc1)c1c(N)n(Cc2ccccc2)c(=O)[nH]c1=O	-2	1	1	-3	-2	.	.	.
CCOC(=O)c1c(-c2cc(OC)c(OC)c(OC)c2)csc1N	3	-5	4	-1	-1	.	.	.
CN(C(=O)c1ccc(NC(=O)Cc2ccc(NC(=O)C3CCN(C(=O)C4CCCC4)CC3)cc2)cc1)C1CCCC1	4	22*	6	2	-3	.	27*	-1	GFP quench DR=>67
Cn1c(=O)c2c(nc(CN3CCN(C(=O)c4ccco4)CC3)n2Cc2cccc(Cl)c2)n(C)c1=O	1	7.1*	-3	1	-2	-4	-2	1
COc1ccc2nc(C)cc(Nc3ccc(C)cc3)c2c1	-8	-5	-1	2	3	.	.	.
CC(C)CNC(=O)CC1Nc2ccccc2NC1=O (stereo not drawn)	25	-3	-3	-2	-11	7	.	.
COc1cc2c(C(=O)NCc3ccc(C)o3)cn(CC(C)C)c(=O)c2cc1OC	2	6.9*	-4	4	5	-4	0	-1
COC(=O)c1cc(S(=O)(=O)N2CCN(Cc3ccccc3)CC2)c[nH]1	9	0	-5	-2	5	-2	.	.
O=c1[nH]c(=S)[nH]cc1Oc1ccccc1	-5	-1	3	-3	-2	.	.	.
O=C(O)c1cc(NC(=O)c2cccc(N3C(=O)c4ccccc4C3=O)c2)cc(C(=O)O)c1	-20	2	-2	-3	5	0	.	.
CCN(CC)c1ccc(/C=C2\CCC(/C=C(/C#N)C(=O)Nc3ccccc3F)=C2N2CCOCC2)cc1	9	-1	11	9	12	.	.	.
CO[C@H]1O[C@H](C)[C@@H](O)C[C@H]1NC(=O)OCc1ccccc1	5	0	2	1	-1	-3	.	.
SMILES	Neddylation inh	Rin1 Abl inh	Rpn11 inh	HNF4A DNA FP	CSN deneddyl inh	TPT1 inh	Rin1-Abl confirm	GFP quencher	others
Cc1ccc2nc(NC(=O)c3ccco3)sc2c1	33	-3	-6	0	2	-3	.	.
CCN(CC)CCNc1ncnc2c1sc1nc(N3CCCC3)c3c(c12)CC(C)(C)OC3	32	10*	2	4	2	6	13*	-1
COC(=O)CN1C2=NCCCN2c2ccccc21	-9	-2	-6	5	3	-1	.	.
CCOC(=O)c1ccc(NC(=O)COc2ccccc2CNC2CCCC2)cc1	9	31*	-1	4	-1	4	34*	0	GFP quench DR=>68
Cc1cc(N/N=C/c2ccc(O)cc2O)nc(-n2nc(C)cc2C)n1	7	12*	-8	1	-2	7	10*	-1
CCCC(=O)NC(c1ccco1)c1cc([N+](=O)[O-])c2cccnc2c1O (stereo not drawn)	-11	9.3*	19	-10	0	-1	-3	5
COc1cc(OC)cc(-n2c3nc4ccccc4nc3c3c(=O)n(CC4CCCO4)cnc32)c1 (stereo not drawn)	.	.	.	.	.	-2	.	.
COc1cccc(-c2cc3nc(C)c(C)c(N4CCN(C(=O)c5ccoc5)CC4)n3n2)c1	.	1	2	1	-5	.	.	.
COC(=O)Nc1nc(-c2ccc(F)cc2)c(C)s1	0	5.2*	-1	-3	-8	3	-2	0
